ChEMBL document CHEMBL4765433, “From methylene bridged diindole to carbonyl linked benzimidazoleindole: Development of potent and metabolically stable PCSK9 modulators” (Eur J Med Chem, 2020)
Active and inactive are the calls of the source. No cut-off for these calls is given here.

What was measured:
HepG2 = test: Cytotoxicity against human HepG2 cells assessed as reduction in cell viability at <=10 uM by MTT assay; type: cell-based
[1] = target: T1, Proprotein convertase subtilisin/kexin type 9 (Homo sapiens, UniProt Q8NBP7); test: Modulation of PCSK9 in human HepG2 cells assessed as reduction in PCSK9 expression at 100 nM incubated for 24 hrs prior to compound washout followed by compound addition and measured after 24 hrs by ELISA; type: cell-based; set-up: scale not given: the % may be the effect or the level left; details: time 48.0 hrs
T1 sequence (Q8NBP7 31-152 limits assumed): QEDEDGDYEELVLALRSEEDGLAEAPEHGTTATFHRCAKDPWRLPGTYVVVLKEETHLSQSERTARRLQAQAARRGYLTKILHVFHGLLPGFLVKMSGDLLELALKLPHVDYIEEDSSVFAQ
T1 sequence (Q8NBP7 153-692 limits assumed): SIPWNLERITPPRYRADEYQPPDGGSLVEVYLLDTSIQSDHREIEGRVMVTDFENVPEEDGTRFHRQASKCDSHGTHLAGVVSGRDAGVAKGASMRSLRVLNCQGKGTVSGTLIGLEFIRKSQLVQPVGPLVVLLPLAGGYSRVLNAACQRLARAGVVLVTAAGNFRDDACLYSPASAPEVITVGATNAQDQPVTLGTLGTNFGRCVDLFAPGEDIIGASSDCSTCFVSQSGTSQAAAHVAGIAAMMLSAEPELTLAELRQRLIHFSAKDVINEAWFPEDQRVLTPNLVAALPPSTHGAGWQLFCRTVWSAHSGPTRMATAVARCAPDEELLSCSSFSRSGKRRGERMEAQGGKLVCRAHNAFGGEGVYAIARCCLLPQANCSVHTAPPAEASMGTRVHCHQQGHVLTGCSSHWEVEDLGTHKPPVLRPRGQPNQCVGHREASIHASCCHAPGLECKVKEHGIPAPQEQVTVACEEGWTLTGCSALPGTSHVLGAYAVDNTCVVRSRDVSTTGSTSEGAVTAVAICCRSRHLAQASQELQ
Summary of the method: (§1)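 HepG2 cells grown to 90% confluence and plated at 1X105 cells/well, then left to settle overnight. Medium replaced with dose medium containing compound or DMSO vehicle for 24 h, refreshed with the same medium, then incubated 24 h more. Medium collected after centrifugation. PCSK9 measured by sandwich ELISA with TMB read-out at 450 nm. Values normalized to vehicle, mean of n = 3.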

[2] = Intrinsic clearance in rat liver microsomes measured after 60 mins in presence of NADPH by LC-MS/MS analysis; type: ADME, Microsome; details: for Intrinsic clearance in rat liver microsomes: 1 h
[3] = target: T1, Proprotein convertase subtilisin/kexin type 9; test: Modulation of PCSK9 in human HepG2 cells assessed as reduction in PCSK9 expression at 10 nM incubated for 24 hrs prior to compound washout followed by compound addition and measured after 24 hrs by ELISA; type: cell-based; set-up: scale not given: the % may be the effect or the level left; details: time 48.0 hrs; summary of the method: as §1
[4] = Intrinsic clearance in mouse liver microsomes measured after 60 mins in presence of NADPH by LC-MS/MS analysis; type: ADME, Microsome; details: for microsomal intrinsic clearance: microsomes, 1 h
[5] = target: T1, Proprotein convertase subtilisin/kexin type 9; test: Modulation of PCSK9 in human HepG2 cells assessed as reduction in PCSK9 expression incubated for 24 hrs prior to compound washout followed by compound addition and measured after 24 hrs by ELISA; type: cell-based; summary of the method: as §1
[6] = Half life in rat liver microsomes measured after 60 mins in presence of NADPH by LC-MS/MS analysis; type: ADME, Microsome; details: 1 h
[7] = Half life in mouse liver microsomes measured after 60 mins in presence of NADPH by LC-MS/MS analysis; type: ADME, Microsome; details: 1 h
[8] = target: T1, Proprotein convertase subtilisin/kexin type 9; test: Modulation of PCSK9 in human HepG2 cells assessed as reduction in PCSK9 expression at 10 to 100 nM incubated for 24 hrs prior to compound washout followed by compound addition and measured after 24 hrs by ELISA; type: cell-based; details: filed as modulator, dose 10-100 nM, time 48.0 hrs
Summary of the method: (§2)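 HepG2 cells grown to 90% confluence, plated at 1X105 cells/well and left overnight. Medium then replaced with compound- or vehicle (DMSO)-containing dose medium, refreshed at 24 h, collected after a further 24 h. Secreted PCSK9 measured by sandwich ELISA with TMB read-out at 450 nm. Values normalized to DMSO group, mean of n = 3 ± SD.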

[9] = Intrinsic clearance in human liver microsomes measured after 60 mins in presence of NADPH by LC-MS/MS analysis; type: ADME, Microsome; details: 1 h
[10] = target: T1, Proprotein convertase subtilisin/kexin type 9; test: Modulation of PCSK9 in human HepG2 cells assessed as reduction in PCSK9 expression at 1 uM incubated for 24 hrs prior to compound washout followed by compound addition and measured after 24 hrs by ELISA; type: cell-based; set-up: scale not given: the % may be the effect or the level left; details: filed as modulator, time 48.0 hrs; summary of the method: as §1
[11] = Half life in human liver microsomes measured after 60 mins in presence of NADPH by LC-MS/MS analysis; type: ADME, Microsome; details: 1 h
[12] = AUC (0 to infinity) in BTBR mouse at 6 mg/kg, ip administered as single dose by LC-MS/MS analysis; type: ADME, organism-based; set-up: time infinity, route intraperitoneal, dose 6 mg/kg; details: in vivo
Summary of the method: (§3)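 Mice given a single intraperitoneal dose of 6 mg/kg. Formulation: DMSO (10 %) and Tween 80 (10 %) in PBS (80 %). Plasma samples collected and analysed by LC-MS/MS. AUC is total exposure after the single dose, Cmax is maximum plasma concentration, and T1/2 is half-life.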

[13] = Half life in BTBR mouse at 6 mg/kg, ip administered as single dose by LC-MS/MS analysis; type: ADME, organism-based; details: in vivo; summary of the method: as §3
[14] = Cmax in BTBR mouse at 6 mg/kg, ip administered as single dose by LC-MS/MS analysis; type: ADME, organism-based; set-up: route intraperitoneal, dose 6 mg/kg; details: in vivo; summary of the method: as §3
[15] = target: T1, Proprotein convertase subtilisin/kexin type 9; test: Modulation of PCSK9 in human HepG2 cells assessed as reduction in PCSK9 expression at 1 to 10 uM incubated for 24 hrs prior to compound washout followed by compound addition and measured after 24 hrs by ELISA; type: cell-based; details: filed as modulator, dose 1-10 µM, time 48.0 hrs; summary of the method: as §2
[16] = liver microsomes, read-out: CLH

Cn1c(C(=O)c2c[nH]c3ccc(F)cc23)nc2ccc(F)cc21
Activity (HepG2): Non-Toxic

Cn1c(C(=O)c2c[nH]c3c(F)cccc23)nc2ccc(F)cc21
Activity [1]: 12.5% | microsomal CLint [2, 16]: 23 µL/min/mg | Activity [3]: 35% | Activity (HepG2): Non-Toxic | microsomal CLint [4, 16]: 41.7 µL/min/mg | EC50 [5]: 0.15 nM

O=C(c1nc2ccccc2[nH]1)c1c[nH]c2ccccc12
t1/2 [6]: 42.4 min | Intrinsic clearance in rat liver microsomes [2]: 33.1 µL/min/mg | t1/2 [7]: 25.8 min | Activity (HepG2): Non-Toxic | microsomal intrinsic clearance [4]: 54.6 µL/min/mg

Cn1c(C(=O)c2c[nH]c3c(F)cccc23)nc2ccccc21
Activity [8]: Active | Activity (HepG2): Non-Toxic

Cn1c(C(=O)c2cn(CCCCN3CCOCC3)c3c(F)cccc23)nc2ccc(F)cc21
Activity (HepG2): Non-Toxic | EC50 [5]: 88 nM

CCCCn1cc(C(=O)c2nc3ccc(F)cc3n2C)c2cccc(F)c21
Activity (HepG2): Non-Toxic | EC50 [5]: 0.28 nM

Fc1ccc2nc(Cc3c[nH]c4c(F)cccc34)[nH]c2c1
CLH [9]: 79.4 µL/min/mg | t1/2 [6]: 9.5 min | Intrinsic clearance in rat liver microsomes [2]: 145.6 µL/min/mg | t1/2 [7]: 7.1 min | Activity [10]: Active | t1/2 [11]: 17.5 min | Activity (HepG2): Non-Toxic | microsomal intrinsic clearance [4]: 194.9 µL/min/mg | EC50 [5]: 348 nM

Fc1ccc2nc(Cc3c[nH]c4c(F)cccc34)n(Cc3ccncc3)c2c1
Activity (HepG2): Non-Toxic

Cn1c(C(=O)c2c[nH]c3cc(F)ccc23)nc2ccc(F)cc21
Activity (HepG2): Non-Toxic

Cn1c(C(=O)c2c[nH]c3cccc(F)c23)nc2ccc(F)cc21
Activity (HepG2): Non-Toxic

Cn1c(C(=O)c2cn(S(=O)(=O)CCN3CCNCC3)c3c(F)cccc23)nc2ccc(F)cc21
Activity (HepG2): Non-Toxic | EC50 [5]: 161 nM

Fc1ccc2[nH]c(Cc3c[nH]c4c(F)cccc34)cc2c1
CLH [9]: 23 µL/min/mg | t1/2 [6]: 23.2 min | Intrinsic clearance in rat liver microsomes [2]: 60.7 µL/min/mg | t1/2 [7]: 16.5 min | Activity [10]: Active | t1/2 [11]: 63.9 min | microsomal intrinsic clearance [4]: 83.9 µL/min/mg

O=C(c1nc2ccc(F)cc2[nH]1)c1c[nH]c2c(F)cccc12
t1/2 [6]: 47.8 min | AUC(0-inf) [12]: 696 ng·h/mL | Intrinsic clearance in rat liver microsomes [2]: 29.4 µL/min/mg | t1/2 [7]: 30 min | Activity [10]: 90% | half-life [13]: 98.4 min | Activity (HepG2): Non-Toxic | microsomal intrinsic clearance [4]: 46.5 µL/min/mg | Cmax [14]: 294 ng/mL | EC50 [5]: 2.46 nM

Cn1c(C(=O)c2cn(CCCN3CCOCC3)c3c(F)cccc23)nc2ccc(F)cc21
Activity (HepG2): Non-Toxic | EC50 [5]: 39.9 nM

Cn1c(C(=O)c2c[nH]c3c(F)cccc23)nc2cccc(F)c21
Activity [8]: Active | Activity (HepG2): Non-Toxic

Cn1c(C(=O)c2c[nH]c3c(F)cccc23)nc2c(F)cccc21
Activity [8]: Active | Activity (HepG2): Non-Toxic

O=C(c1nc2ccccc2[nH]1)c1c[nH]c2c(F)cccc12
Activity (HepG2): Non-Toxic

CC(C)(C)Cn1c(Cc2c[nH]c3c(F)cccc23)nc2ccc(F)cc21
Activity (HepG2): Non-Toxic

Cn1c(C(=O)c2cn(S(=O)(=O)CCN3CCOCC3)c3c(F)cccc23)nc2ccc(F)cc21
Activity (HepG2): Non-Toxic | EC50 [5]: 0.69 nM

Cn1c(C(=O)c2cn(CCN3CCOCC3)c3c(F)cccc23)nc2ccc(F)cc21
Activity (HepG2): Non-Toxic | EC50 [5]: 11 nM

Fc1ccc2nc(Cc3c[nH]c4c(F)cccc34)n(CCc3ccccc3)c2c1
Activity (HepG2): Non-Toxic

Cn1c(C(=O)c2c[nH]c3ccccc23)nc2ccc(F)cc21
Activity [8]: Active | Activity (HepG2): Non-Toxic

O=C(c1nc2c(F)cccc2[nH]1)c1c[nH]c2c(F)cccc12
Activity (HepG2): Non-Toxic

OCCn1c(Cc2c[nH]c3c(F)cccc23)nc2ccc(F)cc21
Activity (HepG2): Non-Toxic

[2H]C([2H])(c1nc2cc(F)ccc2[nH]1)c1c[nH]c2c(F)cccc12
t1/2 [6]: 23.5 min | Intrinsic clearance in rat liver microsomes [2]: 59.1 µL/min/mg | t1/2 [7]: 16.3 min | Activity (HepG2): Non-Toxic | microsomal intrinsic clearance [4]: 85.2 µL/min/mg

O=C(c1nc2ccc(F)cc2[nH]1)c1c[nH]c2ccccc12
Activity (HepG2): Non-Toxic

Cn1c(Cc2c[nH]c3c(F)cccc23)nc2ccc(F)cc21
Activity (HepG2): Non-Toxic | Activity [15]: Active

Fc1ccc2nc(Cc3c[nH]c4c(F)cccc34)n(Cc3ccccc3)c2c1
Activity (HepG2): Non-Toxic

Fc1ccc2nc(Cc3c[nH]c4c(F)cccc34)n(Cc3cccnc3)c2c1
Activity (HepG2): Non-Toxic

Cn1cc(C(=O)c2nc3ccc(F)cc3n2C)c2cccc(F)c21
Activity (HepG2): Non-Toxic | EC50 [5]: 1.21 nM

O=C(c1cc2cc(F)ccc2[nH]1)c1c[nH]c2c(F)cccc12
t1/2 [6]: 76.9 min | AUC(0-inf) [12]: 610 ng·h/mL | Intrinsic clearance in rat liver microsomes [2]: 18.1 µL/min/mg | t1/2 [7]: 40.1 min | Activity [10]: Active | half-life [13]: 78.6 min | Activity (HepG2): Non-Toxic | microsomal intrinsic clearance [4]: 34.6 µL/min/mg | Cmax [14]: 323 ng/mL

CC(C)Cn1c(Cc2c[nH]c3c(F)cccc23)nc2ccc(F)cc21
Activity (HepG2): Non-Toxic

Cn1c(C(=O)c2c[nH]c3c(F)cccc23)nc2cc(F)ccc21
Activity [1]: 11.9% | Activity [3]: 34.4% | Activity (HepG2): Non-Toxic
